Hits are enriched below; roughly 2.1% of the tested compounds scored in any of these assays.
APJ agonist: activates the human apelin receptor APJ; 330,000 tested, 0.11% active; AID 2520; CHO-K1 APJ PathHunter beta-arrestin, luminescence; 0% DMSO wells, 100% apelin; P35414; activation, % at 20 µM;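 active means activation more than six SD over the plate average, tested at 20 µM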;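 further: 0% = DMSO alone and 100% = apelin-13 at 10 nM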
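Material: engineered CHO-K1 APJ arrestin reporter cells; amount: 1000 CHO-K1 reporter cells seeded per well; incubation: compound stimulation 90 min at 25 °C, detection 60 min; signal: luminescent beta-gal fragment complementation, chemiluminescent substrate; read-out basis: APJ agonist activity; controls: DMSO-only wells as negative, 10 nM Apelin-13 as positive control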
APJ antag: blocks the human apelin receptor APJ. P35414. AID 2521. inhibition, % at 20 µM. 330,000 tested, 0.32% active. CHO-K1 APJ beta-arrestin complementation, luminescence;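 active means inhibition above about 40% at 20 µM, limit read from the data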;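 further: cells challenged with 10 nM apelin-13 agonist together with compound; plate controls were apelin-13 plus DMSO wells for no effect and DMSO wells lacking apelin-13 for full effect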
CXCR6 block: CXCR6 (human) receptor inhibition; O00574; CHO-K1 PathHunter CXCR6 beta-arrestin, luminescence; inhibition, % at 20 µM; 360,000 tested, 0.36% active; in the data active means inhibition above about 34%, passing the limit was not always enough;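 further: antagonist mode with CXCL16 agonist at 10 nM final; 0% = 10 nM CXCL16 with DMSO and 100% = unstimulated wells without agonist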
m5-HT2A agonist: mouse HTR2A agonism via beta-arrestin recruitment; CHO-K1 mHTR2A beta-arrestin complementation, luminescence; percent of 30 µM serotonin response; P35363; 360,000 tested, 0.66% active; activation, % at 7.6 µM;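 active means activation above a run cutoff, the mean activation of all tested compounds plus 3 SD, cut at about 14% in these data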;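 further: 0% = plate median of compound wells and 100% = 30 µM serotonin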
CCR6 antagonist: antagonists of human CCR6 receptor; P51684; inhibition, % at 20 µM; 340,000 tested, 0.49% active; CHO-K1 CCR6 PathHunter beta-arrestin, luminescence, CCL20-stimulated; AID 493098;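 active means compounds whose inhibition of the agonist-driven luminescence signal at 20 µM reaches about 50%, limit read from the data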;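 further: cells stimulated with CCL20 at 14 nM final; plate controls were DMSO with CCL20 for no effect and DMSO without agonist for full effect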
EBI2 block: blocks human EBI2 receptor beta-arrestin signaling | EBI2 beta-arrestin recruitment, luminescence, 7a,25-OHC stimulated | inhibition, % at 5 µM | 360,000 tested, 0.81% active; in the data active means inhibition above about 38%;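 further: enzyme fragment complementation signal reports receptor beta-arrestin coupling in cells; 0% = agonist plus DMSO wells and 100% = wells without agonist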
Target sequence (P32249 whole entry, looked up, the tested form may be a part): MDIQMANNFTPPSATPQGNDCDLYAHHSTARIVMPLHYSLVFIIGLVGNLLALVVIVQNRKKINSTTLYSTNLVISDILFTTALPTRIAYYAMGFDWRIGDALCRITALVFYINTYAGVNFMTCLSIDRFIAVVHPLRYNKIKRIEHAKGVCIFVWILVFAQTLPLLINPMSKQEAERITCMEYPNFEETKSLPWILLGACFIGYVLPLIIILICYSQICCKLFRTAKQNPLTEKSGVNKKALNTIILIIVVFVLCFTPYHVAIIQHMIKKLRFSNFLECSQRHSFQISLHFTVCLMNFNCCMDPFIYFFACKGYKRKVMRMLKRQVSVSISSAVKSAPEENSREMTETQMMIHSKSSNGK
OPRM1 ag: activates human mu opioid receptor in HTR2A counterscreen. U2OS OPRM1 beta-arrestin PathHunter, luminescence; DMSO 0%, DAMGO 9.3 µM 100%. 2,300 tested, 5.3% active. activation, % at 9.3 µM. shares compounds with m5-HT2A agonist;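 active means mean activation above the mean of DMSO-only wells plus 3 SD, cut at about 0.5% in these data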
HTR2A ag conf: mouse HTR2A agonism confirmed. shares compounds with m5-HT2A agonist. CHO-K1 PathHunter beta-arrestin recruitment, luminescence; DMSO 0%, 30 µM serotonin 100%. activation, % at 7.6 µM. 2,300 tested, 19% active;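 active means mean activation across triplicates above the hit threshold derived in the original primary screen, cut at about 15% in these data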
Active calls of the source: *; . = no result given.

SMILES	APJ agonist	APJ antag	CXCR6 block	m5-HT2A agonist	CCR6 antagonist	EBI2 block	OPRM1 ag	HTR2A ag conf
Cc1ccc(CN2CCN(c3ccccn3)CC2)s1	-1	5	2	49*	4	-4	0	103*
CCOc1cc(CN2CCN(c3ncccn3)CC2)ccc1OC	-3	17	5	22*	10	-3	-1	50*
COc1ccccc1C1NC(=O)NC(C)=C1C(=O)OCc1ccccc1 (configuration not stated)	3	12	-2	-3	-2	7	.	.
COc1ccc2oc(C(=O)N3CCN(C(=O)c4ccco4)CC3)c(C)c2c1	-3	22	-11	14*	-1	14	-1	-2
Cc1ccc(CN2CC(C(=O)NNC(=O)c3ccc(F)cc3)CC2=O)cc1 (configuration not stated)	2	-15	2	-6	-1	-6	.	.
CCNC(=O)CCS(=O)(=O)c1ccc2ccccc2c1	1	14	6	16*	-7	5	0	-3
Cn1c2c(c3ccccc31)CCN(CCCCN1CCN(c3ccccc3)CC1)C2=O	.	.	-3	21*	4	20	0	40*
CN1CCN(c2nc(-c3cccc([N+](=O)[O-])c3)nc3ccccc23)CC1	-2	-9	-1	-12	7	1	.	.
Cc1ccc2c(NCc3ccco3)nc(NC(C)C)nc2c1	.	.	0	-7	.	9	.	.
CC(=O)NCC1(c2ccccc2)CCN(CC2COc3ccccc3O2)CC1 (configuration not stated)	.	.	3	20*	.	-11	0	44*
CCCOc1ccc(C(=O)CCN2CCN(C(=O)OCC)CC2)cc1	.	.	-3	2	6	-4	.	.
O=C(c1ccco1)N1CCN(C(=O)c2ccc(CS(=O)c3ccc(Cl)cc3)o2)CC1 (configuration not stated)	-6	16	0	15*	14	-9	-1	-3
CC(=O)/C(C(=N)N1CCN(c2cccc(Cl)c2)CC1)=C(\C)O	1	9	4	18*	-6	5	-1	-2
Cc1ccc2oc(=O)n(Cc3ccccc3)c2c1	0	10	-6	2	6	-1	.	.
CCC(C)Nc1nc(-c2cccc(OC)c2O)nc2ccccc12 (configuration not stated)	4	7	2	59*	10	-6	0	33*
NS(=O)(=O)c1ccc(NCc2ccccc2OCc2ccc(F)cc2)cc1	0	-26	-10	-8	-4	2	.	.
C=CCN1CCc2c(cc(O)c(O)c2Br)[C@@H](c2ccccc2)C1	7	-46	-5	61*	0	6	0	141*
CCOc1ccc(CCN2C(=S)N([C@@H](Cc3ccc(O)cc3)CN3CCC[C@@H]3CN3C(=S)NC[C@@H]3Cc3ccc(O)cc3)C[C@@H]2Cc2ccc(O)cc2)cc1	.	.	10	-3	.	13	.	.
CCCCC(=O)N(C)c1c(CC)nc2c(OCCOc3ccccc3)cccn12	.	.	-2	25*	.	-5	-1	-2
CCOC(=O)C1CCCN(S(=O)(=O)c2ccc(C)cc2)C1 (configuration not stated)	6	-4	0	2	-7	-5	.	.
NC(=O)Cn1nc(C(F)(F)F)c2c1CCCC2	-3	-4	-5	40*	-1	-4	0	-3
Cc1ccn2c(Nc3ccc4c(c3)OCO4)c(-c3ccccn3)nc2c1	-2	18	20	-7	25	17	.	.
CCCCOc1ccc(S(=O)(=O)NC(=O)C2(C)CCN2C(=O)Cc2ccccc2Cl)cc1 (configuration not stated)	.	.	3	1	.	-16	.	.
Cn1cnc([N+](=O)[O-])c1Oc1cccc2ccccc12	2	-21	-3	-1	12	-49	.	.
CCCCCCCCCCC(C(=O)O)C1(C(=O)O)CCC(=O)O1 (configuration not stated)	.	.	2	3	.	-1	.	.
SMILES	APJ agonist	APJ antag	CXCR6 block	m5-HT2A agonist	CCR6 antagonist	EBI2 block	OPRM1 ag	HTR2A ag conf
CCCC(C(=O)NC1CCCC1)N(Cc1ccccc1Cl)C(=O)c1snc(C(N)=O)c1N (configuration not stated)	0	3	8	7	1	8	.	.
O=C(Nc1ccccn1)[C@@H]1CCC(=O)N1C(=O)OCc1ccccc1	-3	-14	-1	18*	2	0	0	-3
Cc1ccc(C(=O)Nc2cc3[nH]c(=O)oc3cc2C)cc1	-1	7	-8	6	3	-2	.	.
CCOc1ccc(N(CC(=O)NC2CC2)S(=O)(=O)c2ccc(C)cc2)cc1	0	8	4	0	-9	8	.	.
CC1(C(=O)NCc2cccnc2)CCN1C(=O)c1cccc(F)c1 (configuration not stated)	.	.	-12	-1	.	-11	.	.
Cc1cccc(C(=O)Nc2ccc(C(=O)N/N=C/c3ccc(C)o3)cc2)c1	-2	-13	1	-3	10	-3	.	.
CC(=O)c1ccc(S(=O)(=O)NCCC(=O)OCC(=O)N2CCCC2=O)cc1	0	-10	-11	3	-13	-11	.	.
N#CCC(=N)N1CCN(c2cccc(Cl)c2)CC1	0	-13	0	15*	25	-4	-1	5
COc1ccc(CN2CCN(C3CCC3)CC2CCO)cc1C (configuration not stated)	-1	11	-6	-1	13	-5	.	.
O=C(C[n+]1cc(-c2ccccc2)n2c1CCC2)Nc1nc(-c2ccc(F)cc2)cs1	0	-2	3	21*	3	1	-1	51*
O=C(COC(=O)c1ccc(Br)o1)NCc1ccccc1Cl	0	-5	3	0	-3	-3	.	.
O=C(Nc1ccc2c(c1)OCO2)c1c[nH]c(=O)n(-c2ccc(F)cc2)c1=O	-1	-1	5	15*	-5	-2	0	-5
CN1CCc2cc(O)c(O)cc2C(c2ccccc2)C1 (configuration not stated)	-2	-4	-1	17*	1	-14	0	78*
COC(=O)c1cc(NC(=O)c2c(F)c(F)c(F)c(F)c2F)cc(C(=O)OC)c1	-3	-12	-13	18*	-24	-8	0	6
